Results taken from ChEMBL document CHEMBL4257478, “Design, synthesis and evaluation of (R)-3-(7-(methyl(7H-pyrrolo[2,3-d]pyrimidin-4-yl)amino)-5-azaspiro[2.4]heptan-5-yl)-3-oxopropanenitrile as a JAK1-selective inhibitor” (Medchemcomm, 2018).
Each block holds one compound with its values, some of them ahead of it.

What was measured:
[1] = target: T1, Tyrosine-protein kinase JAK1 (Homo sapiens, UniProt P23458); assay: Inhibition of human JAK1 at 1 uM using GEEPLYWSFPAKKK as substrate after 40 mins in presence of [gamma-33P-ATP] by scintillation counting method relative to control
[2] = Cmax in Sprague-Dawley rat at 10 mg/kg, po after 0.25 to 24 hrs by LC-MS/MS method; type: ADME, organism-based; set-up: dose 10 mg/kg, route oral; settings: in vivo
How it was run: (§1)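 Male Sprague Dawley rats, 7-8 weeks old, n=4 per group. IV dose 5 mg/kg free base in 10% ethanol/90% PEG400; oral dose 10 mg/kg as corn oil suspension after 16 h fast. Blood taken 0.08-24 h (IV) or 0.25-24 h (PO). Plasma diluted in acetonitrile with internal standard, analysed by LC-MS/MS, parameters by non-compartmental analysis.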

[3] = Tmax in Sprague-Dawley rat at 10 mg/kg, po after 0.25 to 24 hrs by LC-MS/MS method; type: ADME, organism-based; settings: in vivo
How it was run: (§2)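 Male Sprague Dawley rats, 7–8 weeks old, n=4, fasted 16 h. Free base given at 10 mg/kg po as a corn oil suspension (5 mL/kg); a 5 mg/kg iv arm used 10% ethanol/90% PEG400. Plasma sampled 0.25–24 h, acetonitrile-precipitated with internal standard, and measured by LC-MS/MS. Parameters derived by non-compartmental analysis.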

[4] = Half life in Sprague-Dawley rat at 10 mg/kg, po after 0.25 to 24 hrs by LC-MS/MS method; type: ADME, organism-based; settings: in vivo; how it was run: as §1
Rattus norvegicus [5] = assay: AUC (0 to infinity) in Sprague-Dawley rat at 10 mg/kg, po after 0.25 to 24 hrs by LC-MS/MS method; type: ADME, organism-based; set-up: dose 10 mg/kg, route oral, time infinity; settings: in vivo; how it was run: as §1
Rattus norvegicus [6] = assay: AUC (0 to t) in Sprague-Dawley rat at 10 mg/kg, po after 0.25 to 24 hrs by LC-MS/MS method; type: ADME, organism-based; set-up: time lower 0.25 hr, dose 10 mg/kg, time upper 24 hr, route oral; settings: in vivo; how it was run: as §1
[7] = MRT in Sprague-Dawley rat at 10 mg/kg, po after 0.25 to 24 hrs by LC-MS/MS method; type: ADME, organism-based; settings: in vivo; how it was run: as §1
[8] = Oral bioavailability in Sprague-Dawley rat at 10 mg/kg after 0.25 to 24 hrs by LC-MS/MS method; type: ADME, organism-based; settings: in vivo; how it was run: as §2
[9] = Half life in Sprague-Dawley rat at 5 mg/kg, iv after 0.08 to 24 hrs by LC-MS/MS method; type: ADME, organism-based; settings: in vivo; how it was run: as §1
Rattus norvegicus [10] = assay: AUC (0 to infinity) in Sprague-Dawley rat at 5 mg/kg, iv after 0.08 to 24 hrs by LC-MS/MS method; type: ADME, organism-based; set-up: dose 5 mg/kg, time infinity, route intravenous; settings: in vivo; how it was run: as §1
Rattus norvegicus [11] = assay: AUC (0 to t) in Sprague-Dawley rat at 5 mg/kg, iv after 0.08 to 24 hrs by LC-MS/MS method; type: ADME, organism-based; set-up: time upper 24 hr, time lower 0.08 hr, dose 5 mg/kg, route intravenous; settings: in vivo; how it was run: as §1
[12] = MRT in Sprague-Dawley rat at 5 mg/kg, iv after 0.08 to 24 hrs by LC-MS/MS method; type: ADME, organism-based; settings: in vivo; how it was run: as §1
[13] = target: T1, Tyrosine-protein kinase JAK1; assay: Inhibition of human JAK1 using GEEPLYWSFPAKKK as substrate after 40 mins in presence of [gamma-33P-ATP] by scintillation counting method
[14] = target: Tyrosine-protein kinase JAK2 (Homo sapiens, UniProt O60674); assay: Inhibition of human JAK2 using KTFCGTPEYLAPEVRREPRILSEEEQEMFRDFDYIADWC as substrate after 40 mins in presence of [gamma-33P-ATP] by scintillation counting method
Homo sapiens = organism: Homo sapiens; assay: Selectivity index, ratio of IC50 for human JAK2 to IC50 for human JAK1
How it was run: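 Kinase activity assays run as a commercial service at Km ATP; IC50 values fitted from concentration-response data; ratio of JAK2 to JAK1 IC50.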

T1 sequence (P23458 whole entry): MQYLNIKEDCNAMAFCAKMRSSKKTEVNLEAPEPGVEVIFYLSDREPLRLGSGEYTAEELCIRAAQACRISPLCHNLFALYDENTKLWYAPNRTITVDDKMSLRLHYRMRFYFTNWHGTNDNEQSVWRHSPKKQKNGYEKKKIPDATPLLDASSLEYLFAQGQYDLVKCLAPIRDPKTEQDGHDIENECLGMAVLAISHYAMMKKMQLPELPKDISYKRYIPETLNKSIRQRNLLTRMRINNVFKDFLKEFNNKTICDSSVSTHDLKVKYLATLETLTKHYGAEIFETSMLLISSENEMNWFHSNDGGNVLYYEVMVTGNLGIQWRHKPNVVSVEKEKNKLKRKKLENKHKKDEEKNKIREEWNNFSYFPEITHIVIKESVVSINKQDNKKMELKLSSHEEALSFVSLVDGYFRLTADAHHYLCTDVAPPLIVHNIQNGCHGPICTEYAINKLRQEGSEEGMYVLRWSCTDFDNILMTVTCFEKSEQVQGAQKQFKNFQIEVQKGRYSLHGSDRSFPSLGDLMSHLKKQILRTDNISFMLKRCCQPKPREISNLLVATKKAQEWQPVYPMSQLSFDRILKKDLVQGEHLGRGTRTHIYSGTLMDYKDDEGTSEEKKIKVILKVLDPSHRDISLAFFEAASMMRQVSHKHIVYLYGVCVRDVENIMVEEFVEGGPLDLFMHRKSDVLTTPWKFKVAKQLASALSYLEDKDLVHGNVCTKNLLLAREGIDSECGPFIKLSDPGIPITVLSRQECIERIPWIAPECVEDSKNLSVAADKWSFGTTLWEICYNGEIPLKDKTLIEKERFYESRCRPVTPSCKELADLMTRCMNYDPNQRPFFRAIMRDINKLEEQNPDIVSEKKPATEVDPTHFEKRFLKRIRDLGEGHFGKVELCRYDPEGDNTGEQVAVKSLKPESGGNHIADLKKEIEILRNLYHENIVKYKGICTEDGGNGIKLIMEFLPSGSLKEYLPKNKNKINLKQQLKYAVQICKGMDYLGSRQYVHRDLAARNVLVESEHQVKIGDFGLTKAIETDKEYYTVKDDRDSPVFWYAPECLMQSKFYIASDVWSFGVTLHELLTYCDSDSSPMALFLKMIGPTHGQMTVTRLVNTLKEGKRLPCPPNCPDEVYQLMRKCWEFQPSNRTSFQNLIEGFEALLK
Sequence of Tyrosine-protein kinase JAK2 (O60674 whole entry): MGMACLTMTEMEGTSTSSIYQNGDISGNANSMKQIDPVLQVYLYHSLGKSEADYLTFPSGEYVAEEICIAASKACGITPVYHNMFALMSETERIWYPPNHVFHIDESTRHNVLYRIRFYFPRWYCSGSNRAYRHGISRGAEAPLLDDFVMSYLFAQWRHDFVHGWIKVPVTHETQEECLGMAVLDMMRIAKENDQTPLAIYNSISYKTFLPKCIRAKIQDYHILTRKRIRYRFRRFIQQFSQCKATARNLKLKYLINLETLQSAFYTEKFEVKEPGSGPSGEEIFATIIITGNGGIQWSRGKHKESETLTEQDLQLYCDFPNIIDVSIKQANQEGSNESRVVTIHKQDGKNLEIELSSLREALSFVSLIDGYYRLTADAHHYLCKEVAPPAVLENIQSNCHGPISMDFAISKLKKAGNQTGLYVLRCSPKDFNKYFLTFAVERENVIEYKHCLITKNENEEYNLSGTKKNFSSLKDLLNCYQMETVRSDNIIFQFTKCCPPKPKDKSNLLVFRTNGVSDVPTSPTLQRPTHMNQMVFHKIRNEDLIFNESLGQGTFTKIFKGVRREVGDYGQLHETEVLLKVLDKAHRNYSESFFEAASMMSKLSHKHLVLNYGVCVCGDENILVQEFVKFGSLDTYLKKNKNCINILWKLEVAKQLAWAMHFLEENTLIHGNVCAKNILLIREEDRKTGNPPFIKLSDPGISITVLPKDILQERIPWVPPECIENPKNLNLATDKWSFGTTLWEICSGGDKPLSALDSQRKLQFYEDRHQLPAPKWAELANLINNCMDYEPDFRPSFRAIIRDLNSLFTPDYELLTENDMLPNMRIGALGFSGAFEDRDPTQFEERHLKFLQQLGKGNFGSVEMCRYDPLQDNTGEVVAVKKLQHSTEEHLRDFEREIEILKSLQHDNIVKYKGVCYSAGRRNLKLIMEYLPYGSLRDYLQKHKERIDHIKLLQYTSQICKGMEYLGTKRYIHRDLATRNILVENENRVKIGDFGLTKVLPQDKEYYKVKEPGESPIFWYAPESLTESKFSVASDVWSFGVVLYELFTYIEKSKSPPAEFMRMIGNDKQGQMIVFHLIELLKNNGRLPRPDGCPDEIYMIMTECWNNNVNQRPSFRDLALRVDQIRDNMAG

inhibition [1]: 99%
SMILES: CN(c1ncnc2[nH]ccc12)[C@@H]1CCCN(C(=O)CC#N)C1

inhibition [1]: 35%
SMILES: N#CCC(=O)N1CCC(Oc2ncnc3[nH]ccc23)CC1

Cmax [2]: 1300 ng/mL | Tmax [3]: 0.4 h | half-life [4]: 1.1 h | AUC (Rattus norvegicus [5]): 2400 ng·h/mL | AUCt (Rattus norvegicus [6]): 2400 ng·h/mL | MRT [7]: 1.6 h | bioavailability [8]: 65% | half-life [9]: 0.6 h | AUC (Rattus norvegicus [10]): 1900 ng·h/mL | AUCt (Rattus norvegicus [11]): 1800 ng·h/mL | MRT [12]: 0.7 h
SMILES: CN(c1ncnc2[nH]ccc12)[C@H]1CN(C(=O)CC#N)CC12CC2.Cl

Cmax [2]: 1000 ng/mL | Tmax [3]: 0.4 h | half-life [4]: 1 h | AUC (Rattus norvegicus [5]): 1900 ng·h/mL | AUCt (Rattus norvegicus [6]): 1900 ng·h/mL | MRT [7]: 1.5 h | bioavailability [8]: 68% | half-life [9]: 1 h | AUC (Rattus norvegicus [10]): 1400 ng·h/mL | AUCt (Rattus norvegicus [11]): 1400 ng·h/mL | MRT [12]: 0.9 h
SMILES: CN(c1ncnc2[nH]ccc12)[C@H]1CN(C(=O)CC#N)CC12CC2.O=C(O)C(O)C(O)C(=O)O

inhibition [1]: 30%
SMILES: N#CCC(=O)N1CCCC(COc2ncnc3[nH]ccc23)C1 (stereo not given)

inhibition [1]: 49%
SMILES: CN(c1ncnc2[nH]ccc12)C1CCN(C(=O)CC#N)CC1

inhibition [1]: 54%
SMILES: N#CCC(=O)N1C[C@H]2CCCN(c3ncnc4[nH]ccc34)[C@H]2C1

Cmax [2]: 1200 ng/mL | Tmax [3]: 0.5 h | half-life [4]: 3.6 h | AUC (Rattus norvegicus [5]): 2400 ng·h/mL | AUCt (Rattus norvegicus [6]): 2400 ng·h/mL | MRT [7]: 2.3 h | bioavailability [8]: 58% | half-life [9]: 4.3 h | AUC (Rattus norvegicus [10]): 2000 ng·h/mL | AUCt (Rattus norvegicus [11]): 2000 ng·h/mL | MRT [12]: 1.2 h
SMILES: CN(c1ncnc2[nH]ccc12)[C@H]1CN(C(=O)CC#N)CC12CC2.O=C(O)CC(O)(CC(=O)O)C(=O)O

inhibition [1]: 95%
SMILES: CN(c1ncnc2[nH]ccc12)C1CN(C(=O)CC#N)CC12CC2 (racemic)

IC50 [13]: 0.1 µM | IC50 [14]: 7.4 µM | Ratio IC50 (Homo sapiens): 74
SMILES: CN(c1ncnc2[nH]ccc12)[C@H]1CN(C(=O)c2cccc(C#N)c2)CC12CC2

SMILES: CCN1C[C@H](N(C)c2ncnc3[nH]ccc23)C2(CC2)C1
IC50 [13]: 1.4 µM | IC50 [14]: 30 µM | Ratio IC50 (Homo sapiens): 21
